Converted amounts (≈) assume the structure as drawn.

What all share (format): functional
Test [1] deals with Staphylococcus aureus. Kind of test: Antibacterial activity against Staphylococcus aureus after 18 to 22 hrs by broth microdilution method. Summed up:
(§1)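 Broth microdilution per NCCLS in Mueller-Hinton II broth; isolates subcultured for purity. Compounds dissolved in DMSO, serial dilutions 256 to 0.5 µg/mL; inoculum 10^5/mL. Controls: organism without compound, medium only. Incubation 18 to 22 h at 35 °C. MIC is the lowest concentration giving complete growth inhibition, read by unaided eye.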
In general terms: Dilution methods test growth across graded concentrations, often in twofold steps.

Test [2] has as its system Staphylococcus warneri. The experiment in a line: Antibacterial activity against Staphylococcus warneri after 18 to 22 hrs by broth microdilution method. The essentials:
as §1

Test [3] deals with Enterococcus faecalis. Kind of test: Antibacterial activity against […] faecalis after 18 to 22 hrs by broth microdilution method. The essentials: as §1
Test [4] relates to Staphylococcus haemolyticus. Kind of test: Antibacterial activity against Staphylococcus haemolyticus after 18 to 22 hrs by broth microdilution method. The essentials:
as §1

In test [5] the test system is Escherichia coli. Kind of test: Antibacterial activity against Escherichia coli at after 18 to 22 hrs by broth microdilution method. The essentials:
as §1

Test [6] deals with Proteus mirabilis. Kind of test: Antibacterial activity against Proteus mirabilis after 18 to 22 hrs by broth microdilution method. Summed up: as §1
Test [7] deals with Enterobacter sp. Kind of test: Antibacterial activity against Enterobacter sp. after 18 to 22 hrs by broth microdilution method. The essentials:
as §1

The subject of test [8] is Klebsiella oxytoca. Kind of test: Antibacterial activity against Klebsiella oxytoca after 18 to 22 hrs by broth microdilution method. The essentials:
as §1

The test system of test [9] is Candida albicans. The experiment in a line: Antifungal activity against Candida albicans clinical isolate after 24 hrs by sabouraud dextrose broth based microdilution method. Summed up:
(§2)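 Clinical isolates identified by conventional methods and subcultured for purity. Broth microdilution per NCCLS in Sabouraud dextrose broth; compounds dissolved in DMSO and serially diluted; inoculum 10^3/mL. Controls: fungi without compound, medium only. Incubated 24 h at 37 °C. MIC is the lowest concentration with complete growth inhibition by unaided eye. Values are geometric means over isolates per species.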

Test [10] relates to Nakaseomyces glabratus. Kind of test: Antifungal activity against Candida glabrata clinical isolate after 24 hrs by sabouraud dextrose broth based microdilution method. The essentials: as §2
The subject of test [11] is Candida tropicalis. Kind of test: Antifungal activity against Candida tropicalis clinical isolate after 24 hrs by sabouraud dextrose broth based microdilution method. The essentials:
as §2

Test [12] has as its system Pichia kudriavzevii. The experiment in a line: Antifungal activity against Candida krusei clinical isolate after 24 hrs by sabouraud dextrose broth based microdilution method. The essentials: as §2
Test [13] deals with Candida parapsilosis. Kind of test: Antifungal activity against Candida parapsilosis clinical isolate after 24 hrs by sabouraud dextrose broth based microdilution method. Conditions: Lodderomyces parapsilosis. The essentials: as §2
Test [14] deals with [Candida] sake. Kind of test: Antifungal activity against Candida sake clinical isolate after 24 hrs by sabouraud dextrose broth based microdilution method. Conditions: Fermentozyma sake. Summed up:
as §2

With `CCC/C(C)=N/N=C1\SCC(=O)N1CN1C(=O)c2ccccc2C1=O`, the MIC in test [1], in test [2], in [3], in test [4], in [5] and in [6] was more than 256 mg/L throughout. Also, the MIC (as a rule, the smallest concentration in the dilution series that meets the test's criterion for growth inhibition) in test [7] was more than 256 mg/L; in test [8], more than 256 mg/L; in [9] it was 2 mg/L (≈ 5.58 µM); in test [10] it was 2 mg/L (≈ 5.58 µM); in [11] it was 4 mg/L (≈ 11.2 µM); in test [12], 2 mg/L (≈ 5.58 µM). Further, the minimum inhibitory concentration (MIC) in test [13] came to 2 mg/L (≈ 5.58 µM); in [14], 4 mg/L (≈ 11.2 µM).

As to `C=CCC/C(C)=N/N=C1\SCC(=O)N1CN1C(=O)c2ccccc2C1=O`, the minimum inhibitory concentration (MIC) in [1], in test [2], in [3], in test [4], in [5] and in test [6] was more than 256 mg/L throughout. The minimum inhibitory concentration (MIC) in test [7] was more than 256 mg/L; in [8], more than 256 mg/L; in [9] it was 4 mg/L (≈ 10.8 µM); in test [10], 32 mg/L (≈ 86.4 µM); in test [11] it was 4 mg/L (≈ 10.8 µM); in [12] it was 32 mg/L (≈ 86.4 µM). For the same compound, the minimum inhibitory concentration (MIC) in test [13] came to 128 mg/L (≈ 346 µM); in test [14], 8 mg/L (≈ 21.6 µM).

In the case of `O=C1CS/C(=N\N=C\c2cccc3ccccc23)N1Cc1cccc2ccccc12`, the MIC in test [1], in test [2], in test [3], in test [4], in [5] and in [6] was more than 256 mg/L in each case. Besides, the minimal inhibitory concentration (MIC) is more than 256 mg/L in test [7]; more than 256 mg/L in test [8]; 256 mg/L (≈ 625 µM) in test [9]; 64 mg/L (≈ 156 µM) in test [10]; 32 mg/L (≈ 78.1 µM) in test [11]; 8 mg/L (≈ 19.5 µM) in test [12]. Also, the minimal inhibitory concentration (MIC) in test [13] and in test [14] was 8 mg/L (≈ 19.5 µM) throughout.

Turning to `O=C1CS/C(=N\N=C\c2ccc3c(c2)OCO3)N1Cc1cccc2ccccc12`, the minimal inhibitory concentration (MIC) in [1], in [2], in test [3], in test [4], in [5] and in test [6] was more than 256 mg/L each time. The minimum inhibitory concentration (MIC) was more than 256 mg/L in test [7]; more than 256 mg/L in test [8]; 8 mg/L (≈ 19.8 µM) in [9]; 4 mg/L (≈ 9.91 µM) in [10]; 16 mg/L (≈ 39.7 µM) in test [11]; 8 mg/L (≈ 19.8 µM) in [12]. The MIC came to 16 mg/L (≈ 39.7 µM) in test [13] and 8 mg/L (≈ 19.8 µM) in test [14].

In the case of `CCC(CC)=N/N=C1\SCC(=O)N1CN1C(=O)c2ccccc2C1=O`, the minimal inhibitory concentration (MIC) in test [1], in test [2], in test [3], in test [4], in [5] and in [6] was more than 256 mg/L throughout. In addition, the minimal inhibitory concentration (MIC) in [7] is more than 256 mg/L; in test [8], more than 256 mg/L; in test [9] it was 2 mg/L (≈ 5.58 µM); in [10], 8 mg/L (≈ 22.3 µM); in test [11], 8 mg/L (≈ 22.3 µM); in test [12], 8 mg/L (≈ 22.3 µM). Besides, the MIC in test [13] and in test [14] was 8 mg/L (≈ 22.3 µM) in each case.

Regarding `CC(C)=N/N=C1\SCC(=O)N1Cc1cccc2ccccc12`, the minimum inhibitory concentration (MIC) in test [1], in [2], in test [3], in [4], in test [5] and in test [6] was more than 256 mg/L throughout. In addition, the minimal inhibitory concentration (MIC) is more than 256 mg/L in test [7]; more than 256 mg/L in test [8]; 4 mg/L (≈ 12.8 µM) in [9]; 4 mg/L (≈ 12.8 µM) in test [10]; 2 mg/L (≈ 6.42 µM) in test [11]; 2 mg/L (≈ 6.42 µM) in test [12]. The MIC in test [13] and in test [14] was 2 mg/L (≈ 6.42 µM) in each case.

For `CCCCC/C(C)=N/N=C1\SCC(=O)N1CN1C(=O)c2ccccc2C1=O`, the MIC in [1], in test [2], in test [3], in test [4], in test [5] and in [6] was more than 256 mg/L each time. Besides, the MIC in [7] was more than 256 mg/L; in test [8], more than 256 mg/L; in test [9], 4 mg/L (≈ 10.3 µM); in test [10] it was 8 mg/L (≈ 20.7 µM); in test [11], 128 mg/L (≈ 331 µM); in [12], 2 mg/L (≈ 5.17 µM). The minimum inhibitory concentration (MIC) in test [13] and in [14] was 2 mg/L (≈ 5.17 µM) each time.

As for `CC/C(C)=N/N=C1\SCC(=O)N1CN1C(=O)c2ccccc2C1=O`, the MIC in test [1], in test [2], in [3], in test [4], in test [5] and in [6] was more than 256 mg/L in each case. Moreover, the MIC in [7] is more than 256 mg/L; in [8], more than 256 mg/L; in test [9], 2 mg/L (≈ 5.81 µM); in test [10], 2 mg/L (≈ 5.81 µM); in [11], 64 mg/L (≈ 186 µM); in [12] it was 8 mg/L (≈ 23.2 µM). Also, the minimal inhibitory concentration (MIC) in [13] came out at 8 mg/L (≈ 23.2 µM); in test [14], 2 mg/L (≈ 5.81 µM).

`C[C@@H]1[C@H](O)[C@@H](C)/C=C/C=C/C=C/C=C/C=C/C=C/C=C/[C@H](O[C@@H]2O[C@H](C)[C@@H](O)[C@H](N)[C@@H]2O)C[C@@H]2O[C@](O)(C[C@@H](O)C[C@@H](O)[C@H](O)CC[C@@H](O)C[C@@H](O)CC(=O)O[C@H]1C)C[C@H](O)[C@H]2C(=O)O` [AMPHOTERICIN B]: the MIC in test [9] was 4 mg/L (≈ 4.33 µM); in test [10] it was 4 mg/L (≈ 4.33 µM); in test [11] it was 2 mg/L (≈ 2.16 µM); in [12] it was 4 mg/L (≈ 4.33 µM); in [13] it was 2 mg/L (≈ 2.16 µM); in [14], 2 mg/L (≈ 2.16 µM).

For the compound `CC(C)(O/N=C(\C(=O)N[C@@H]1C(=O)N2C(C(=O)[O-])=C(C[n+]3ccccc3)CS[C@H]12)c1csc(N)n1)C(=O)O` [CEFTAZIDIME], the minimal inhibitory concentration (MIC) in [1] worked out at 2 mg/L (≈ 3.66 µM); in test [2], 4 mg/L (≈ 7.32 µM); in [3] it was 4 mg/L (≈ 7.32 µM); in test [4], 4 mg/L (≈ 7.32 µM); in [5], 4 mg/L (≈ 7.32 µM); in [6] it was 8 mg/L (≈ 14.6 µM). The MIC in test [7] and in test [8] was 8 mg/L (≈ 14.6 µM) throughout.

As to `Clc1ccccc1C(c1ccccc1)(c1ccccc1)n1ccnc1` [CLOTRIMAZOLE], the MIC in test [9], in test [10], in test [11], in test [12], in [13] and in test [14] was 2 mg/L (≈ 5.8 µM) each time.

As for `OC(Cn1cncn1)(Cn1cncn1)c1ccc(F)cc1F` [FLUCONAZOLE], the minimal inhibitory concentration (MIC) in [9], in test [10], in [11], in test [12], in [13] and in test [14] was 2 mg/L (≈ 6.53 µM) throughout.

For `CC(=O)N1CCN(c2ccc(OCC3COC(Cn4ccnc4)(c4ccc(Cl)cc4Cl)O3)cc2)CC1` (stereo unspecified) [KETOCONAZOLE], the MIC in [9] was 2 mg/L (≈ 3.76 µM); in [10], 2 mg/L (≈ 3.76 µM); in test [11] it was 2 mg/L (≈ 3.76 µM); in test [12], 4 mg/L (≈ 7.53 µM); in [13], 2 mg/L (≈ 3.76 µM); in test [14] it was 4 mg/L (≈ 7.53 µM).

`Clc1ccc(COC(Cn2ccnc2)c2ccc(Cl)cc2Cl)c(Cl)c1` (stereo unspecified) [MICONAZOLE]: the minimal inhibitory concentration (MIC) in test [9] was found to be 2 mg/L (≈ 4.81 µM); in test [10], 4 mg/L (≈ 9.61 µM); in test [11] it was 2 mg/L (≈ 4.81 µM); in [12] it was 4 mg/L (≈ 9.61 µM); in test [13], 4 mg/L (≈ 9.61 µM); in test [14], 2 mg/L (≈ 4.81 µM).

For `Clc1ccc(C(Cn2ccnc2)OCc2ccsc2Cl)c(Cl)c1` (stereo unspecified) [TIOCONAZOLE], the MIC in test [9] is 8 mg/L (≈ 20.6 µM); in test [10], 4 mg/L (≈ 10.3 µM); in test [11], 8 mg/L (≈ 20.6 µM); in test [12], 8 mg/L (≈ 20.6 µM); in test [13], 8 mg/L (≈ 20.6 µM); in test [14], 4 mg/L (≈ 10.3 µM).

The values are drawn from ChEMBL document CHEMBL3739379, “Anti-Candida activity and cytotoxicity of a large library of new N-substituted-1,3-thiazolidin-4-one derivatives” (Eur J Med Chem, 2016).
